Apaf1 activ: activates human Apaf-1 apoptosome. O14727. Apaf-1 apoptosome caspase-3 activation, DEVD-Rh110 fluorescence; hits give low values. activity change, negative = activation, % at 20 µM. 0.31% of 330,000 active;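 active = activity change at or below -40% at 20 µM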
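Schedule: 30 min preincubation, 50 min reaction, room temperature / System: biochemical Apaf-1 apoptosome reconstitution / Medium: 20 mM HEPES pH 7.5 with CHAPS, BSA / Evaluation: Caspase-3 cleavage activity downstream of Apaf-1 activation / Detection: Caspase-3-released Rh110 fluorescence, 540 nm emission, 480 nm excitation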
Rh110 act interf: Rh110 signal interference in Apaf-1 activator counter-screen; shares compounds with Apaf1 activ; Rh110 fluorescence interference, quenched caspase reaction, Ex480/Em540; fluorescence interference (activity change), % at 20 µM, hits read low; 980 tested, under 10 active;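 active = mean activity change at or below -40% when tested at 20 µM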
Apaf-1 act conf2: Apaf-1 (human) activation, single-dose confirmed; reconstituted apoptosome caspase-3 activity, DEVD-Rh110 fluorescence; hits give low values; activity change, negative = activation, % at 20 µM; 5% of 980 active; shares compounds with Apaf1 activ;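 active = mean activity change at or below -40%, meaning activation of 40% or more, at 20 µM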
Apaf1 act interf: Apaf-1 activator counter-screen fluorescence artifact; shares compounds with Apaf1 activ; fluorescence interference counterscreen, Apaf-1 activator assay; EC50, µM; 55 tested, under 10 active; AID 588592; call rule not given here
* hit, by the source's call; nt = not tested or not shown. Only a sample is shown.

SMILES	Apaf1 activ	Rh110 act interf	Apaf-1 act conf2	others
CCN(CC(=O)Nc1c(F)cccc1F)C(=O)CNC(=O)c1ccc2c(c1)OCO2	53	nt	nt
CC[C@@H](C)[C@@H]1CN([C@@H](CN2CCC[C@H]2CN2C(N)=NC[C@H]2C(C)C)C(C)C)C(=N)N1CCc1ccc(Cl)c(Cl)c1	51	nt	nt
CNS(=O)(=O)Cc1ccc2[nH]cc(CCN(C)C)c2c1	1	nt	nt
N#Cc1ccc(C23CC4(C2)[C@H](CN(Cc2ccc(-c5ccccc5)cc2)[C@@H]4c2ccccc2)C3c2ccc(C(F)(F)F)cc2)cc1 (some centres undefined)	45	nt	nt
CS(=O)(=O)N(CC(=O)Nc1ccccc1C(=O)N1CCCC1)c1cccc([N+](=O)[O-])c1	-71*	nt	nt
CN(C)CCOc1ccc(-c2c(-c3ccsc3)sc3ccccc23)cc1	71	nt	nt
O=C1C2C3C=CC(C3)C2C(=O)N1CNc1ccc(O)cc1 (centres undefined)	94	nt	nt
CSc1ccc(C=NNc2ccc(S(=O)(=O)Nc3ccccc3C(=O)O)cc2[N+](=O)[O-])cc1	-90*	11	-133*	Apaf1 act interf=>100
CC(=O)c1cccc(-c2ccc3c(=O)[nH]c(Nc4ccccc4)cc3c2)c1	96	nt	nt	Apaf1 act interf=>100
Cc1ccc2oc(=O)cc(CN3CC(C)OC(C)C3)c2c1 (centres undefined)	-66*	11	8
Cc1cccc(NC(=O)c2ccccc2OCC(=O)N2CCOCC2)c1C	-546*	20	14
COc1ccc2c(c1)OC/C(=C/c1cccs1)C2=O	-94*	5	12
C#CCOCCOCCOCCNc1nc(N2CCN(C(=O)[C@H]([C@@H](C)CC)n3cc([C@@H](N)CC(C)C)nn3)CC2)nc(N2CCN(C(=O)[C@H](Cc3cc4ccccc4[nH]3)n3cc([C@@H](N)Cc4ccc(O)cc4)nn3)CC2)n1	56	nt	nt
S=C(Nc1ccc2[nH]ccc2c1)NC1CCCCC1	-86*	2	21
Cc1ccc(S(=O)(=O)c2nc(S(C)(=O)=O)sc2N(C)C)cc1	-90*	-9	-23
CCN(CC)CCOc1ccc(/C(=C(/Cl)c2ccccc2)c2ccccc2)cc1	66	nt	nt
CCCCCCCCCCOC(=O)Cn1c(COc2ccc(OC)cc2)[n+](C)c2ccccc21	72	nt	nt
COc1ccc(Br)cc1C1CC(=O)N2CN(C)CSC2=C1C#N (centres undefined)	42	nt	nt
CCC1(c2ccccc2)NC(=O)N(CC(=O)Nc2cc(Cl)ccc2N2CCN(C)CC2)C1=O (centres undefined)	58	nt	nt
CCCCNc1cc(NC(C)=O)cc2cc(OC)c(OC)cc12	62	nt	nt
COc1cccc2c1C(=O)C=C(C)C2=O	56	nt	nt
COC(=O)C1=C(C)N(Cc2ccccc2)C(=NCCc2cccnc2)N[C@H]1c1ccc(Br)cc1	51	nt	nt
C#CCOCCOCCOCCNc1nc(N2CCN(C(=O)CCCCCCCCCCNC(=O)Cn3cc(CCCCCN)nn3)CC2)nc(N2CCN(C(=O)CCCCCCCCCCNC(=O)Cn3cc(C[C@@H](C)O)nn3)CC2)n1	71	nt	nt
CCC(C)(C)C1CCc2c(sc(N)c2C(N)=O)C1 (centres undefined)	-48*	4	20
CCCNS(=O)(=O)c1ccc(CCC(=O)N2CCCCC2)cc1	-511*	-2	8
SMILES	Apaf1 activ	Rh110 act interf	Apaf-1 act conf2	others
CC1(C(=O)O)Oc2cccnc2NC1=O (centres undefined)	-221*	-3	7
CCCCCCCCCCCCCCCCn1cc[n+](C)c1	80	nt	nt
CCCCCN(C(=O)NC(=O)Nc1nncs1)S(C)(=O)=O	-46*	-2	7
Oc1ccc(NCc2cccc(OCc3ccccc3)c2)cc1	91	nt	nt
CCCN(CC(=O)Nc1ccccc1C)C(=O)C1CCN(c2ncnc3sc(C)c(C)c23)CC1	49	nt	nt
Cc1nc(C(=O)NNC(=O)Nc2ccccc2)cs1	57	nt	nt
Cc1ccc(S(=O)(=O)N(C)C)cc1NC(=O)CSc1nc2ncc(Cl)cc2[nH]1	-111*	3	19
CCN1CCN(Cc2ccc(NC(=O)c3cc(NC(=O)c4cc(-c5ccc(OC)cc5)n[nH]4)cc(OC)c3)cc2C(F)(F)F)CC1	56	nt	nt
CCC1(C)NC(=O)N(CC(=O)N2CCC(Cc3ccccc3)CC2)C1=O (centres undefined)	58	nt	nt
Cc1ccc(CN2CC(C(=O)N3CCN(S(=O)(=O)c4ccc(C)cc4C)CC3)CC2=O)cc1 (centres undefined)	48	nt	nt
CCSc1ccc2c(c1)N(CCCN1CCN(C)CC1)c1ccccc1S2	57	nt	nt
CCN(CC)c1nc(N)c2c(N)nc(OC)cc2c1C#N	46	nt	nt
CCN(CC)c1ccc(N=C2C(=O)Nc3ccccc32)cc1	47	nt	nt
CCc1ccc(N2C(=O)C(Cl)=C(Nc3ccc(C(=O)N4CCCC4)cc3)C2=O)cc1	41	nt	nt
CC(=O)Nc1ccc(S(=O)(=O)NC2=C(N3CCN(c4ccc(F)cc4)CC3)C(=O)c3ccccc3C2=O)cc1	64	nt	nt
COc1cc(NC(C)CCCN)c2ncccc2c1 (centres undefined)	92	nt	nt
COc1ccc2cnn(-c3ccc(OC(F)(F)F)cc3)c(=O)c2c1OC	-49*	1	2
CC(=O)Nc1ccc(NC(=O)C2CC(=O)Nc3nc4ccccc4n32)cc1 (centres undefined)	-43*	6	9
COC(=O)CCC(=O)OC1(C)C(=O)C=C2C=C(C3CC3)N(CCCCO)C=C2C1=O (centres undefined)	64	nt	nt
Cc1cc(C)c2nc(N(CCCN(C)C)C(=O)c3ccc4c(c3)CCCC4)sc2c1	42	nt	nt
COC1=C(Nc2ccc(C)cc2)C(=O)c2ccccc2C1=O	61	nt	nt
O=C(CCn1c2c(c3ccccc31)CCCC2)NNC(=O)c1ccc(Cl)c([N+](=O)[O-])c1	89	nt	nt
CN1CCN(CCCN2c3ccccc3Sc3ccc(Cl)cc32)CC1	54	nt	nt
Cc1c(Cc2ccccc2)sc(/N=C/c2c(O)ccc3ccccc23)c1C(N)=O	-63*	11	23
CCOC(=O)c1cnc2ccc(C)cc2c1Nc1ccc(N2CCOCC2)cc1	41	nt	nt
SMILES	Apaf1 activ	Rh110 act interf	Apaf-1 act conf2	others
FC(F)(F)C1=Nc2cccc3cccc(c23)N1	66	nt	nt
COc1ccc(NC2=C(NCCO)C(=O)c3ccccc3C2=O)cc1	70	nt	nt
Cc1cnc(C(=O)NC2CC(C)(C)Cc3c2cnn3-c2ccccc2)cn1 (centres undefined)	-85*	1	7
CCOC(=O)C1=NNC2C(=O)N(C3CCCCC3)C(=O)C12 (centres undefined)	-79*	-6	7
NCCN1CCN(S(=O)(=O)c2ccc([N+](=O)[O-])cc2)C=C1c1ccc(Cl)cc1	43	nt	nt
Cc1cccc(N(C(=O)Cn2nnc3ccccc32)C(C(=O)NCc2ccco2)c2ccncc2)c1 (centres undefined)	-47*	2	9
CC(=O)OCC(=O)[C@@]1(O)CC[C@H]2[C@@H]3CCC4=CC(=O)CC[C@]4(C)[C@H]3[C@@H](O)C[C@@]21C	-4	nt	nt
O=CNn1cnc2c(oc3nc(-c4ccccc4)cc(-c4ccco4)c32)c1=O	-116*	8	-5
CN1CCN(c2ccc(NC(=O)c3cc(S(N)(=O)=O)ccc3N3CCOCC3)cc2)CC1	40	nt	nt
Cc1cc(N2CCN(c3ccc([N+](=O)[O-])c4cccnc34)CC2)c2ccccc2n1	60	nt	nt
CCOC(=O)c1c(C)oc2c1C(=O)c1ccccc1C2=O	69	nt	nt
CC(=O)c1ccc(N2CCN(S(=O)(=O)c3ccc4c5c3CC(=O)N5CC(C)S4)CC2)cc1 (centres undefined)	56	nt	nt
Cn1c(=O)c2[nH]c(=O)cnc2n(C)c1=S	56	nt	nt
CC(=O)Nc1cccc(C(=O)NC(C)c2ccc(-n3ccnc3)cc2)c1 (centres undefined)	41	nt	nt
Cc1cccc(NC(=S)NCc2ccc3c(c2)cc(C)n3C)c1C	66	nt	nt
O=C(CSc1nnnn1-c1ccc(C(=O)O)cc1)NC1CC1	-324*	-3	7
CCOc1ccc(-n2c(SCc3ccc([N+](=O)[O-])cc3)nnc2-c2ccc(OC)cc2)cc1	-304*	-4	18
